The results in this text go back to ChEMBL document CHEMBL1125311, “Inhibition of human leukocyte elastase. 4. Selection of a substituted cephalosporin (L-658,758) as a topical aerosol” (J Med Chem, 1992).

Some results are limits rather than exact numbers.

Data set [1] concerns Cricetinae gen. sp. The data set is described as follows: Compound was evaluated in vivo for inhibition of HLE-induced hemorrhage in hamster lung at 200 microg, 2 hr after administration prior to HLE. In kind it is functional, Cricetulus griseus. The method in brief: (§1)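 Hamster duration protocol: 200 μg/animal given intratracheally 60, 120, 180 or 240 min before IT HLE instillation; hemorrhage scored after 3 h as hemoglobin (414 nm) in saline lung lavage, relative to vehicle-treated animals; three animals per point. T50 taken as time at which 50% inhibition is still obtained.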

Data set [2] has as its system Cricetinae gen. sp. In words: Compound was evaluated in vivo for inhibition of HLE-induced hemorrhage in hamster lung at 200 microg, 1 hr after administration prior to HLE. It counts as functional, Cricetulus griseus. The method in brief: as §1
In data set [3] the target is T1, Neutrophil elastase (Homo sapiens) (UniProt P08246).
T1 sequence (whole entry): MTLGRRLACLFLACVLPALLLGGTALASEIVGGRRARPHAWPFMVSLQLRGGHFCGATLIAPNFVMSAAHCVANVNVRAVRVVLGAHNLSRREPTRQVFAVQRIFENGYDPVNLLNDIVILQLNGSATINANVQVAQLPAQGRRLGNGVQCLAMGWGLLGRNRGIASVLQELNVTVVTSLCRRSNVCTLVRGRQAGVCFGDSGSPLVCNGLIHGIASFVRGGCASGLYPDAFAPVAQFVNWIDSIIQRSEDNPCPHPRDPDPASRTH

In data set [4] the test system is Cricetinae gen. sp. The data set is described as follows: Compound was evaluated in vivo for inhibition of HLE-induced hemorrhage in hamster lung at 200 microg, 4 hr after administration prior to HLE. In kind it is functional, Cricetulus griseus. The method in brief:
as §1

The test system of data set [5] is Cricetinae gen. sp. In words: Compound was evaluated in vivo for inhibition of HLE-induced hemorrhage in hamster lung at 100 microg, 30 min after administration prior to HLE. In kind it is functional, Cricetulus griseus. The method in brief: (§2)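 Hamster, intratracheal dosing of compound (per animal) 30 min before IT instillation of 50 μg HLE (50 units in Experimental); hemorrhage read 3 h later: lungs lavaged with saline, hemoglobin in lavage measured at 414 nm. Percent inhibition from drug-treated vs vehicle-treated hemorrhage; three animals per dose and time. Titration at 100, 30, 10, 3 μg/animal gives ED50.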

Data set [6] concerns Cricetinae gen. sp. The data set is described as follows: Compound was evaluated in vivo for inhibition of HLE-induced hemorrhage in hamster lung at 200 microg, 3h after administration prior to HLE. It counts as functional, Cricetulus griseus. The method in brief: as §1
For data set [7], the system named is Cricetinae gen. sp. In words: Compound was evaluated in vivo for inhibition of HLE-induced hemorrhage in hamster lung at 30microg, 30 min after administration prior to HLE. In kind it is functional, Cricetulus griseus. The method in brief:
as §2

Data set [8] concerns Cricetinae gen. sp. The data set is described as follows: Compound was evaluated in vivo for inhibition of HLE-induced hemorrhage in hamster lung at 30 ug 30 min after administration prior to HLE. In kind it is functional, Cricetulus griseus. The method in brief:
as §2

For data set [9], the system named is Cricetinae gen. sp. In words: Compound was evaluated in vivo for inhibition of HLE-induced hemorrhage in hamster lung at 100 microg 30 min after administration prior to HLE. In kind it is functional, Cricetulus griseus. The method in brief:
as §2

A short description of data set [10]: Half-life value of the compound. It counts as ADME. The method in brief:
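Chemical stability: compound dissolved at 1 mg/mL in 0.5 M MOPS, pH 8.0, held at 25 °C in capped vial; aliquots quenched in 2% aqueous TFA and analysed by reverse-phase HPLC over one to two half-lives. Peak areas fit to first-order decay F(t)=A/2^(t/t1/2) to give t1/2.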

Data set [11] deals with Cricetinae gen. sp. In words: Compound was evaluated in vivo for inhibition of HLE-induced hemorrhage in hamster lung at 3 ug 30 min after administration prior to HLE. In kind it is functional, Cricetulus griseus. The method in brief: as §2
For the next data set, the target named is T2, Neutrophil elastase (Homo sapiens, UniProt P08246).
T2 sequence (P08246 whole entry): T1 sequence (whole entry)
In words: In vitro inhibitory activity against human leukocyte elastase.

For data set [12], the system named is Cricetinae gen. sp. In words: Compound was evaluated in vivo for inhibition of HLE-induced hemorrhage in hamster lung at 10 ug 30 min after administration prior to HLE. In kind it is functional, Cricetulus griseus. The method in brief:
as §2

The subject of data set [13] is Cricetinae gen. sp. The data set is described as follows: Compound was evaluated in vivo for inhibition of HLE-induced hemorrhage in hamster lung at 100 microg, 30 min after administration. In kind it is functional, Cricetulus griseus. The method in brief:
as §2

Data set [14] relates to Cricetinae gen. sp. In words: Compound was evaluated in vivo for inhibition of HLE-induced hemorrhage in hamster lung at 10microg, 30 min after administration prior to HLE. In kind it is functional, Cricetulus griseus. The method in brief:
as §2

In data set [15] the test system is Cricetinae gen. sp. The data set is described as follows: Compound was evaluated in vivo for inhibition of HLE-induced hemorrhage in hamster lung at 400 microg, 30 min after administration. In kind it is functional, Cricetulus griseus.
Data set [16] deals with Cricetinae gen. sp. The data set is described as follows: Compound was evaluated in vivo for inhibition of HLE-induced hemorrhage in hamster lung at 100 microg 30 min after administration. It counts as functional, Cricetulus griseus. The method in brief: as §2

The term Inhibition denotes the relative decrease from the control value, in per cent. Consider `CO[C@H]1C(=O)N2C(C(=O)N(C)CC(=O)O)=C(COC(=O)c3ccccc3)CS(=O)(=O)[C@H]12`, for which the Inhibition with Cricetinae gen. sp. [1] is 58%; in the data set on Cricetinae gen. sp. [2], 88%; in the data set with Cricetinae gen. sp. [4] it was 5%; with Cricetinae gen. sp. [5], 87%; in the data set with Cricetinae gen. sp. [6], 38%; in the data set on Cricetinae gen. sp. [7], 58%. The k obs / 1 in data set [3] amounted to 600 M⁻¹ s⁻¹.
The term half-life denotes the time in which the quantity being followed falls by half. A lower half-life goes with fast loss. The Ki is the dissociation constant of the complex between target and ligand, obtained from inhibition or displacement. Regarding `CO[C@H]1C(=O)N2C(C(=O)N3CCCC3C(=O)O)=C(CSc3nc(=O)c(=O)[nH]n3C)CS(=O)(=O)[C@H]12` (stereo partly drawn), the Inhibition is on record as 86% in the data set on Cricetinae gen. sp. [8], 100% with Cricetinae gen. sp. [9], 61% in the data set on Cricetinae gen. sp. [11] and 80% in the data set with Cricetinae gen. sp. [12]. In addition, the half-life in [10] was 46 h. The compound also displayed a Ki at Neutrophil elastase of 0.25 µM.
In the case of `CO[C@H]1C(=O)N2C(C(=O)N3CCC[C@@H]3C(=O)O)=C(COC(C)=O)CS(=O)(=O)[C@H]12`, in data set [10], the half-life is < 5 h. At Neutrophil elastase, this compound gave a Ki of 3.4 µM.
In turn, `CC[C@H]1C(=O)N2C(C(=O)N(C)CC(=O)O)=C(COC(C)=O)CS(=O)(=O)[C@H]12` showed a k obs / 1 in data set [3] of 30 M⁻¹ s⁻¹. In data set [10], the half-life was > 50 h.
As to `CO[C@H]1C(=O)N2C(C(=O)N(C)Cc3ccc(C(=O)O)cc3)=C(COC(C)=O)CS(=O)(=O)[C@H]12`, the k obs / 1 in [3] was found to be 8600 M⁻¹ s⁻¹. Also, in the data set with Cricetinae gen. sp. [13], the Inhibition is given as 65%.
In the case of `CO[C@H]1C(=O)N2C(C(=O)N(C)CC(=O)O)=C(CSc3ccccn3)CS(=O)(=O)[C@H]12`, the Inhibition in the data set on Cricetinae gen. sp. [14] stood at 35%; with Cricetinae gen. sp. [5], 76%; in the data set on Cricetinae gen. sp. [7], 46%. The same compound came in with a Ki at Neutrophil elastase of 43 µM.
In the case of `CO[C@H]1C(=O)N2C(C(=O)NC(C)(C)C)=C(COC(C)=O)CS(=O)(=O)[C@H]12`, the k obs / 1 in data set [3] worked out at 2200 M⁻¹ s⁻¹. For the same compound, the Inhibition in the data set on Cricetinae gen. sp. [15] is -5%.
With `CC[C@H]1C(=O)N2C(C(=O)N(C)CC(=O)O)=C(COC(=O)c3ccc(C(=O)O)cc3)CS(=O)(=O)[C@H]12`, the Inhibition was found to be 59% with Cricetinae gen. sp. [1], 84% in the data set with Cricetinae gen. sp. [2] and 57% with Cricetinae gen. sp. [6]. The compound further returned a k obs / 1 in data set [3] of 100 M⁻¹ s⁻¹.
With `CO[C@H]1C(=O)N2C(C(=O)N(C)CC(=O)O)=C(CSc3nnnn3C)CS(=O)(=O)[C@H]12`, the k obs / 1 in [3] worked out at 600 M⁻¹ s⁻¹.
In the case of `CC[C@H]1C(=O)N2C(C(=O)OCc3ccc(C(=O)O)cc3)=C(COC(C)=O)CS(=O)(=O)[C@H]12`, in the data set with Cricetinae gen. sp. [16], the Inhibition is given as -32%. This compound also returned a k obs / 1 in data set [3] of 5700 M⁻¹ s⁻¹. This compound had a half-life in data set [10] of 40 h.
Take `CO[C@H]1C(=O)N2C(C(=O)N(C)CC(=O)OC(C)(C)C)=C(CSc3nnnn3CC(=O)O)CS(=O)(=O)[C@H]12`: the Inhibition worked out at 59% in the data set with Cricetinae gen. sp. [8], 91% with Cricetinae gen. sp. [9] and 20% with Cricetinae gen. sp. [12]. Also, in data set [3], the k obs / 1 is 20500 M⁻¹ s⁻¹.
`CO[C@H]1C(=O)N2C(C(=O)N(C)Cc3ccccc3)=C(COC(=O)c3ccc(C(=O)O)cc3)CS(=O)(=O)[C@H]12` showed a k obs / 1 in data set [3] of 10000 M⁻¹ s⁻¹.
